# Results reported in ChEMBL document CHEMBL4354817, “4-(3-Aminoazetidin-1-yl)pyrimidin-2-amines as High-Affinity Non-imidazole Histamine H3 Receptor Agonists with in Vivo Central Nervous System Activity” (J Med Chem, 2019).
# Legend:
# Histamine H3 receptor [1] = target: T1, Histamine H3 receptor (Homo sapiens, UniProt Q9Y5N1); experiment: Displacement of [3H]NAMH from human H3R expressed in HEK293T cells incubated for 2 hrs by microbeta scintillation counting analysis; assay type: cell-based
# Procedure, shortened: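 Homogenates of HEK293T cells transiently expressing hH3R or mH3R, harvested 48 h post-transfection, incubated with 2 nM [3H]NAMH and increasing unlabeled ligand in 50 mM Tris–HCl pH 7.4, 2 h at 25 °C. Rapid filtration over 0.5% PEI-coated GF/C filters, scintillation counting. One-site fit; IC50 converted to pKi by Cheng–Prusoff; three experiments in triplicate.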
# Histamine H3 receptor [2] = target: T1, Histamine H3 receptor; experiment: Agonist activity at human H3R expressed on HEK293T cells assessed as inhibition of forskolin-induced CRE-driven luciferase activity co-incubated with forskolin for 6 hrs and measured after 30 mins by CRE-luciferase reporter gene assay; assay type: functional
# Procedure, shortened: (§1)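 HEK293T cells transiently transfected (PEI method) in suspension with receptor cDNA (1000 ng), CRE-luciferase (2500 ng) and empty pcDEF3; 50.000 cells/well on poly-L-lysine, grown 24 h. Stimulated with increasing ligand concentrations plus 1 μM forskolin, 37 °C, 5% CO2, 6 h. Luciferase reagent (ATP, D-luciferin) added, luminescence read after 30 min at 37 °C. Nonlinear regression; α relative to histamine; three experiments in triplicate.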
# Histamine H3 receptor [3] = target: T1, Histamine H3 receptor; experiment: Intrinsic activity at human H3R expressed on HEK293T cells assessed as activation of forskolin-induced CRE-driven luciferase activity co-incubated with forskolin for 6 hrs and measured after 30 mins by CRE-luciferase reporter gene assay relative to histamine; assay type: functional; procedure, shortened: as §1
# T1 sequence (Q9Y5N1 whole entry): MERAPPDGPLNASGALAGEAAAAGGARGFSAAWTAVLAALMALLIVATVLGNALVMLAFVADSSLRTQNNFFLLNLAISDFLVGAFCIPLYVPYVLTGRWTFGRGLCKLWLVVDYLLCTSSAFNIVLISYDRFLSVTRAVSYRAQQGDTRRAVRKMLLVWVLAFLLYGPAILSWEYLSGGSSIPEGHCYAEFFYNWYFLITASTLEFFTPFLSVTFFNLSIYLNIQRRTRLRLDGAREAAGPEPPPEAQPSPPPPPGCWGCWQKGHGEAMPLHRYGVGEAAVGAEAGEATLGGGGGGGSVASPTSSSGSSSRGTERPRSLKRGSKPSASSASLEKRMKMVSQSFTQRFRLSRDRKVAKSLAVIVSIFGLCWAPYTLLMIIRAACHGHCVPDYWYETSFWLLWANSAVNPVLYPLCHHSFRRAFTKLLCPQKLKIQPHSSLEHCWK
Structure (SMILES),Ki (Histamine H3 receptor [1]),EC50 (Histamine H3 receptor [2]),Intrinsic activity (Histamine H3 receptor [3])
CCC(C)NC1CN(c2ccnc(N)n2)C1 (racemic),12.6 nM,2 nM,1.1
CC(C)c1cc(N2CC(N)C2)nc(N)n1,200 nM,79.4 nM,0.7
Nc1nccc(N2CC(N3CCCC3)C2)n1,39.8 nM,7.94 nM,1.3
CCNC1CN(c2ccnc(N)n2)C1,10 nM,0.631 nM,1
CNC1CN(c2cc(C)nc(N)n2)C1,31.6 nM,10 nM,0.8
CCc1cc(N2CC(N)C2)nc(N)n1,79.4 nM,31.6 nM,0.9
Cc1cc(N2CC(N(C)C)C2)nc(N)n1,316 nM,39.8 nM,0.9
CN(C)C1CN(c2ccnc(N)n2)C1,50.1 nM,3.98 nM,1
CCNC1CN(c2cc(C(C)C)nc(N)n2)C1,100 nM,158 nM,0.3
CNC1CN(c2cc(C(C)C)nc(N)n2)C1,100 nM,12.6 nM,0.7
CC(C)CNC1CN(c2ccnc(N)n2)C1,39.8 nM,5.01 nM,1.1
CCNC1CN(c2cc(CC)nc(N)n2)C1,126 nM,31.6 nM,0.9
